In ChEMBL document CHEMBL1126553, “Antioxidant and neutrophil-inhibiting properties of new 2-O-methyl-6-(alkylthio)ascorbic acid derivatives” (J Med Chem, 1993):
The source made the active and inactive calls. The rule behind the calls is not given here.

Experiments:
Homo sapiens [1] = organism: Homo sapiens; test: Inhibitory effect on superoxide anion formation of fMLP-stimulated neutrophils at 1 uM by cytochrome c assay; Did not inhibit or weakly inhibited; format: functional
Rattus norvegicus [2] = organism: Rattus norvegicus; test: Tested for inhibition of lipid peroxidation in rat liver microsomes; format: functional
Outline: (§1)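 Wistar rat liver microsomes (1 mg/mL) in 50 mM potassium phosphate, pH 7.2, with 50 μM ADP and 5 μM […]. Compound or DMSO was preincubated at 25 °C (5 min per methods; legend says 3 min). Peroxidation was started with 1 mM NADPH. After 15 min, malondialdehyde was measured by thiobarbituric acid at 532 nm. Mean ± SEM, n = 3.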

Homo sapiens [3] = organism: Homo sapiens; test: Inhibitory effect on superoxide anion formation of fMLP-stimulated neutrophils at 1 uM by cytochrome c assay; format: functional
Homo sapiens [4] = organism: Homo sapiens; test: Tested for inhibition of fMLP induced secretion of lysozyme from human neutrophil cells; Did not influence or inactive; format: functional, cell-based
[5] = Dissociation constant in aqueous solution; format: physicochemical
Homo sapiens [6] = organism: Homo sapiens; test: Inhibition of fMLP-induced oxidative burst in a cell density of 2 x 10 e 6 cells/mL; format: functional, cell-based
Homo sapiens [7] = organism: Homo sapiens; test: Inhibition of fMLP-stimulated superoxide production in a cell density of 5 x 10 e 6 cells/mL; format: functional, cell-based
[8] = Dissociation constant in aqueous system; format: physicochemical
Homo sapiens [9] = organism: Homo sapiens; test: Inhibition of fMLP-induced secretion of lysozyme (azurophilic and specific granules); format: functional
Homo sapiens [10] = organism: Homo sapiens; test: Inhibition of fMLP-induced secretion of beta-glucurodinase (azurophilic granules); format: functional
Outline: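 Neutrophils at 5 × 10⁶/mL were primed with 5 μg/mL cytochalasin B (4 min, 37 °C), given compound in 0.1% DMSO for 3 min, then 100 nM fMLP for 15 min. Stopped on ice and pelleted. Supernatant β-glucuronidase was assayed with 4-methylumbelliferyl-β-D-glucuronide, pH 4.0, 15 min at 37 °C; fluorescence ex 365/em 460 nm. n = 3.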

Homo sapiens [11] = organism: Homo sapiens; test: Maximum Inhibition of fMLP-stimulated superoxide production in a cell density of 5 x 10 e 6 cells/mL; format: functional
Homo sapiens [12] = organism: Homo sapiens; test: Inhibition of fMLP-induced oxidative burst in a cell density of 5 x 10 e 5 cells/mL; format: functional, cell-based
Homo sapiens [13] = organism: Homo sapiens; test: Maximum inhibition of MLP-induced oxidative burst in a cell density of 2 x 10 e 6 cells/mL; format: functional
Rattus norvegicus [14] = organism: Rattus norvegicus; test: Inhibition of Fe(2+)/ADP-induced lipid peroxidation of rat liver microsomes; format: functional; outline: as §1

COC1=C(O)OC(C(O)CSc2ccccc2)C1=O (stereo not drawn)
inhibition (Homo sapiens [1]): Did not inhibit or weakly inhibited

CCCCCCCCCCCCCCCCSCC(O)C1OC(=O)C(OC)=C1OC (stereo not drawn)
inhibition (Homo sapiens [1]): Did not inhibit or weakly inhibited

CCCCCCCCCCCCSCC(O)C1OC(O)=C(OC)C1=O (stereo not drawn)
IC50 (Rattus norvegicus [2]): 2500 nM | inhibition (Homo sapiens [1]): Did not inhibit or weakly inhibited

CCCCCCCCCCCCCCCCCCSCC(O)C1OC(O)=C(OC)C1=O (stereo not drawn)
inhibition at 1 µM (Homo sapiens [3]): 40%

CCCCCCCCCCCCCCCCSCC(O)C1OC(=O)C(O)=C1OC (stereo not drawn)
inhibition (Homo sapiens [4]): inactive | pKa [5]: 7.7

CCCCCCCCCCCCCCCCSCC(O)C1OC(O)=C(OC)C1=O (stereo not drawn)
IC50 (Homo sapiens [6]): 1250 nM | IC50 (Homo sapiens [7]): 3700 nM | pKa [8]: 3.32 | IC50 (Homo sapiens [9]): 2500 nM | IC50 (Homo sapiens [10]): 7000 nM | inhibition at 1 µM (Homo sapiens [3]): 80% | Max inhibition concentration (Homo sapiens [11]): 10 µM | IC50 (Homo sapiens [12]): 600 nM | Max inhibition concentration (Homo sapiens [13]): 5 µM | IC50 (Rattus norvegicus [14]): 2000 nM

CCCCCCCCSCC(O)C1OC(O)=C(OC)C1=O (stereo not drawn)
inhibition (Homo sapiens [1]): Did not inhibit or weakly inhibited
